# Assay results from PubChem BioAssay.
# Activity calls are given as the source filed them.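 How the source made its calls, unless noted: active means Her2 level under about 52% in both replicate screens, with viability over 70% of control (limit read from the data); inconclusive means Her2 under the limit in one screen only, or viability under 70%; inactive means Her2 level above the set limit.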
# Columns and labels:
# [1] = reducers of endogenous Her2 protein level, primary screen, SKBR3 breast tumor cells, AlphaScreen, ATP viability (AID 461); details: 18-24 h, measured here: SKBR3 viability, ATP luminescence, at 10 µM;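 on Her2 level: lower value means less Her2 protein in the cells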;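 on viability: percent of carrier control wells set as 100% viability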
# [2] = target: Receptor tyrosine-protein kinase erbB-2 (Homo sapiens) (UniProt P04626); assay: as above; details: 18-24 h, at 10 µM, stronger effect = lower value
# Sequence of Receptor tyrosine-protein kinase erbB-2 (Homo sapiens) (P04626 whole entry, looked up): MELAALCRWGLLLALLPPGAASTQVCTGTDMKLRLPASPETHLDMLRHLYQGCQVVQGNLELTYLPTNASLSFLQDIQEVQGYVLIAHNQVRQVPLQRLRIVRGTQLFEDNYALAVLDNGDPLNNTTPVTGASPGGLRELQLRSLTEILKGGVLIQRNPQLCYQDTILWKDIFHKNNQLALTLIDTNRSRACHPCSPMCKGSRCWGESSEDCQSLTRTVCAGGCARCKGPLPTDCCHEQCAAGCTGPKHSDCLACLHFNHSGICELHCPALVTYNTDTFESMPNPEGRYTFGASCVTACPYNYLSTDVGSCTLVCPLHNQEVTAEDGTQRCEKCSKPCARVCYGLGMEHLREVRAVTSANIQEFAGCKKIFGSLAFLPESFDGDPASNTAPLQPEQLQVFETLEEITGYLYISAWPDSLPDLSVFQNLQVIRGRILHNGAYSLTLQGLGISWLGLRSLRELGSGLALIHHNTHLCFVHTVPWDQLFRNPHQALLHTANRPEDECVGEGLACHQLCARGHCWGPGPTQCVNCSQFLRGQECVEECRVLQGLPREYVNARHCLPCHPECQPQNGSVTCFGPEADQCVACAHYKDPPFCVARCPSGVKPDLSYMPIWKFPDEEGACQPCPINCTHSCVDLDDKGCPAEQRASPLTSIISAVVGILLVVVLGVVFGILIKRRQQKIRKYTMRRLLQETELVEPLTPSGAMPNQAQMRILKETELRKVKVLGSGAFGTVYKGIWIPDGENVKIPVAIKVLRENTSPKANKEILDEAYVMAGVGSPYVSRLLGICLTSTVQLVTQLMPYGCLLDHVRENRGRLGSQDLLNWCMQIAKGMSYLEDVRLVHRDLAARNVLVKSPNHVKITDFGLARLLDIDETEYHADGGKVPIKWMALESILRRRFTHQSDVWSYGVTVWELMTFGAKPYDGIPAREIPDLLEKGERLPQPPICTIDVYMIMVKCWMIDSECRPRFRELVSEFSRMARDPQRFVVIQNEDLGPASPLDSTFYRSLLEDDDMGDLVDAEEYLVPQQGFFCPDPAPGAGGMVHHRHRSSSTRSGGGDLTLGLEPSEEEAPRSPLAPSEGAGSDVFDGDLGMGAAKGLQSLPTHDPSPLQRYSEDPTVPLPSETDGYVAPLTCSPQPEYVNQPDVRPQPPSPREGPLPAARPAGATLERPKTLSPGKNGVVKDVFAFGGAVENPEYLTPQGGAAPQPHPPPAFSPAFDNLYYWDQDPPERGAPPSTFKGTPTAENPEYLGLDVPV
# [3] = SK-BR-3 cell growth inhibitors, pilot screen, 24 h, human (AID 572;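 active means viability at or below 10% of carrier control in both of two separate runs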;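 further: compound exposure lasted between 18 and 24 h rather than exactly 24 h; 100% = carrier-treated control wells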); details: SK-BR-3 viability, CellTiter-Glo luminescence, at 10 µM, stronger effect = lower value
# [4] = HUVEC growth inhibition – cell-based, human, primary screen (AID 575;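 active means viability at or below 30% in both replicate assays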;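 further: 100% = median of untreated cell wells with 0.1% DMSO on each plate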); details: HUVEC proliferation, CellTiter-Glo luminescence, 72 h; at 10 µM; stronger effect = lower value
# Method in brief: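 Timing: 72 h treatment at 37 °C; material: HUVEC primary cells; technique: CellTiter-Glo luminescence measuring cellular ATP; controls: vehicle and MePR control wells; measure: percent of median DMSO-control luminescence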
# [5] = growth inhibitors of H69AR lung tumor, primary screen, human, duplicate replicates (AID 580;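 active means viability at or under a set limit in both replicates, limit being median viability minus 3 SD, cut at about 48% in these data, passing the limit was not always enough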;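 further: 100% = mean luminescence of untreated wells and 0% = no signal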); details: H69AR lung tumor cells viability, ATP luminescence, 72 h; at 10 µM; stronger effect = lower value
# [6] = reversal of MRP1-mediated doxorubicin resistance, pilot screen, H69AR cells, doxorubicin co-treatment (AID 601;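 active means viability loss from added drug above about 55%, and viability with drug at most 40%, in both replicates, limit read from the data, passing the limit was not always enough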); details: CellTiter-Glo, 72 h, at 10 µM; for differential viability (reversal): stronger effect = higher value
# [7] = 384-well plate pilot, post-Golgi transport modulator project, inhibition of yeast transport mutant growth (AID 636; in the data active means inhibition above about 31%); details: absorbance 615 nm, about 18 h, stronger effect = higher value
# [8] = growth suppression of yeast trafficking mutant, preliminary HTS, modulators of trafficking downstream of Golgi apparatus project, 1536-format plate, OD 615 nm (AID 637; in the data active means inhibition above about 30%); details: yeast transport mutant growth, absorbance 615 nm, 18 h; stronger effect = higher value
# [9] = H69AR cells + 2 uM doxorubicin, measured here: viability with 2 uM doxorubicin, stronger effect = lower value
# [10] = H69AR cells, compound alone cytotoxicity
SMILES,viability [1],Her2 level [2],viability [3],viability [4],viability [5],differential viability (reversal) ([6]; H69AR cells + 2 uM doxorubicin),"viability [6, 9]","viability [6, 10]",inhibition [7],inhibition [8]
O=C(CSc1nnc(C2COc3ccccc3O2)o1)N1CCCc2ccccc21 (stereo not given),85.5%,78% (inactive),85.5% (inactive),60.9% (inactive),92.3% (inactive),-3.22% (inactive),95.5%,92.3%,-5.26% (inactive),-4% (inactive)
Clc1cccc(-c2nn3c(Cn4cnc5ccccc54)nnc3s2)c1,94.5%,82.5% (inactive),94.5% (inactive),76.9% (inactive),94.9% (inactive),-1.69% (inactive),96.6%,94.9%,0.92% (inactive),5.9% (inactive)
Oc1ccc(C=Nc2cccc3ncccc23)c(O)c1,103%,84.5% (inactive),103% (inactive),80% (inactive),84.9% (inactive),-3.45% (inactive),88.3%,84.9%,-2.93% (inactive),0.81% (inactive)
Cc1ccc2[nH]c(=O)c(C(c3nnnn3CCc3ccccc3)N3CCOCC3)cc2c1 (stereo not given),86%,87.5% (inactive),86% (inactive),76.9% (inactive),100% (inactive),12.1% (inactive),87.8%,100%,-5.95% (inactive),-0.49% (inactive)
Cc1ccc2c(c1)CCCN2C(=O)C1CCCO1 (stereo not given),101%,100% (inactive),101% (inactive),99.3% (inactive),108% (inactive),14.6% (inactive),93.3%,108%,-1.97% (inactive),-6.83% (inactive)
O=C(Nc1ccc2c(c1)OCO2)c1ccc(Br)c(S(=O)(=O)N2CCCC2)c1,98.5%,80.5% (inactive),98.5% (inactive),58% (inactive),94% (inactive),1.82% (inactive),92.2%,94%,-1.32% (inactive),-0.16% (inactive)
CC1CCCN(c2ccc(C(=O)NCc3cccs3)cn2)C1 (stereo not given),98.5%,89.5% (inactive),98.5% (inactive),96.1% (inactive),82.8% (inactive),4.85% (inactive),77.9%,82.8%,-0.91% (inactive),-2.86% (inactive)
Cc1cc(C)c2c(n1)nn1c(NCCCN3CCOCC3)cc(C)nc21,106%,79% (inactive),106% (inactive),98.8% (inactive),97.7% (inactive),7.13% (inactive),90.6%,97.7%,-5.54% (inactive),2.38% (inactive)
Nn1cc(-c2ccccc2)nc1SCC(=O)N1CCN(S(=O)(=O)c2ccccc2)CC1,77%,96% (inactive),77% (inactive),90.5% (inactive),101% (inactive),-0.4% (inactive),102%,101%,0.91% (inactive),-6.56% (inactive)
CC(C)(C)c1ccc(-c2nnc(SCCC#N)n2C2CCCC2)cc1,73.5%,98.5% (inactive),73.5% (inactive),65.7% (inactive),78.8% (inactive),18.4% (inactive),60.5%,78.8%,-4.32% (inactive),-4.1% (inactive)
COc1cc2c(cc1OC)C(c1ccccc1O)N(C1CC(=O)N(c3ccccc3)C1=O)CC2 (stereo not given),113%,96.5% (inactive),113% (inactive),97.7% (inactive),99.8% (inactive),18.3% (inactive),81.5%,99.8%,-4.42% (inactive),-5.08% (inactive)
C/C(N)=C(/C#N)C(=O)COC(=O)c1cc(S(=O)(=O)N2CCCCC2)ccc1C,88.5%,79.5% (inactive),88.5% (inactive),82.2% (inactive),95.8% (inactive),0.98% (inactive),94.8%,95.8%,0.38% (inactive),-3.83% (inactive)
O=c1c2[nH]c3cccc(Cl)c3c2ncn1CCN1CCCCC1,103%,83.5% (inactive),103% (inactive),101% (inactive),92.6% (inactive),4.01% (inactive),88.6%,92.6%,-4.13% (inactive),0.49% (inactive)
Cc1ccc(-n2c(SCC3CCCCO3)nnc2-c2ccco2)cc1 (stereo not given),89%,83% (inactive),89% (inactive),102% (inactive),91.4% (inactive),15.5% (inactive),75.9%,91.4%,0% (inactive),-8.5% (inactive)
CCOc1ccc(NC(=O)CN2CCN(CC(=O)c3ccc(OCC)cc3)CC2)cc1,95%,89% (inactive),95% (inactive),77.8% (inactive),89.3% (inactive),1.23% (inactive),88.1%,89.3%,-4.87% (inactive),-2.83% (inactive)
N/C(Cn1nnc(-c2ccccc2)n1)=N\O,97%,87.5% (inactive),97% (inactive),112% (inactive),107% (inactive),11% (inactive),96.3%,107%,-2.5% (inactive),-5.08% (inactive)
CCCc1cc(=O)n2[nH]cnc2n1,104%,102% (inactive),104% (inactive),110% (inactive),100% (inactive),3.53% (inactive),96.6%,100%,-6.22% (inactive),0.67% (inactive)
COc1ccc(N(CC(=O)N2CCCCC2)S(=O)(=O)c2ccccc2)c(OC)c1,91%,94.5% (inactive),91% (inactive),91.9% (inactive),86.5% (inactive),-2.6% (inactive),89.1%,86.5%,-1.03% (inactive),-3.83% (inactive)
Clc1ccc(-c2nnc3sc(-c4ccc(Br)o4)nn23)cc1,128%,94.5% (inactive),128% (inactive),86% (inactive),104% (inactive),10.5% (inactive),93.5%,104%,-5.07% (inactive),5.87% (inactive)
Cc1cc(Cl)ccc1NC(=O)CSc1nnc(Cc2cccs2)n1Cc1ccco1,77.5%,95.5% (inactive),77.5% (inactive),68.3% (inactive),77.2% (inactive),-8.29% (inactive),85.5%,77.2%,-3.92% (inactive),1.97% (inactive)
Cc1cc2ncn(S(=O)(=O)c3ccc(S(=O)(=O)N4CCOCC4)cc3)c2cc1C,91.5%,91.5% (inactive),91.5% (inactive),102% (inactive),98.3% (inactive),0.945% (inactive),97.3%,98.3%,-1.47% (inactive),-7.1% (inactive)
Cc1ccc2occ(CN3CCN(c4ccccc4)CC3)c(=O)c2c1,104%,104% (inactive),104% (inactive),89% (inactive),87.5% (inactive),-6.67% (inactive),94.2%,87.5%,-1.04% (inactive),-3.77% (inactive)
O=C1CSC(c2cn(-c3ccccc3)nc2-c2cccs2)N1CC1CCCO1 (stereo not given),102%,90% (inactive),102% (inactive),71.9% (inactive),95.7% (inactive),-0.73% (inactive),96.4%,95.7%,-2.11% (inactive),2.58% (inactive)
Cc1ccccc1-c1nc(CS(=O)(=O)CC(=O)N(C)C2CCCCC2)c(C)o1,108%,104% (inactive),108% (inactive),90.9% (inactive),92.7% (inactive),0.46% (inactive),92.2%,92.7%,0.27% (inactive),-5.08% (inactive)
COc1ccccc1N1CCN(C(=O)c2ccc3nc(-c4ccco4)c(-c4ccco4)nc3c2)CC1,103%,79.5% (inactive),103% (inactive),48.5% (inactive),69.6% (inactive),-8.06% (inactive),77.6%,69.6%,-4.67% (inactive),-4.1% (inactive)
COCCn1c(CN2CCN(c3ccccc3F)CC2)nc2c1c(=O)n(C)c(=O)n2C,105%,138% (inactive),105% (inactive),84.5% (inactive),95.8% (inactive),0.255% (inactive),95.6%,95.8%,-1.2% (inactive),1.5% (inactive)
CN1CCN(C(=O)c2cnn3c(C(F)F)cc(C4CC4)nc23)CC1,95%,88.5% (inactive),95% (inactive),103% (inactive),94.4% (inactive),9.3% (inactive),85.1%,94.4%,-2.63% (inactive),3.23% (inactive)
Cc1c(C#N)c(N)c(C(=O)c2ccccc2)n1Cc1ccccc1,83.5%,122% (inactive),83.5% (inactive),97.3% (inactive),87.4% (inactive),0.08% (inactive),87.3%,87.4%,-7.57% (inactive),-16.4% (inactive)
